Experiments:
Format in all cases: functional
[1] = tested on: Providencia stuartii; test: Antimicrobial activity against Proteus stuartii by broth microdilution method
Procedure, shortened: (§1)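 Clinical isolates were tested by CLSI broth microdilution in unsupplemented cation-adjusted Mueller-Hinton broth. The read-out was the MIC, reported as MIC90 (μg/ml) per species or phenotypic group. Ceftriaxone, levofloxacin and imipenem were run in parallel as comparators.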

[2] = tested on: Proteus vulgaris; test: Antimicrobial activity against Proteus vulgaris by broth microdilution method; procedure, shortened: as §1
[3] = tested on: Serratia marcescens; test: Antimicrobial activity against Serratia marcescens by broth microdilution method; procedure, shortened: as §1
[4] = tested on: Shigella sp.; test: Antimicrobial activity against Shigella spp. by broth microdilution method; procedure, shortened: as §1
[5] = tested on: Salmonella sp.; test: Antimicrobial activity against Salmonella spp. by broth microdilution method; procedure, shortened: as §1
[6] = tested on: Burkholderia cepacia; test: Antimicrobial activity against Burkholderia cepacia by broth microdilution method; procedure, shortened: as §1
[7] = tested on: Pseudomonas aeruginosa; test: Antimicrobial activity against Pseudomonas aeruginosa by broth microdilution method; procedure, shortened: as §1
[8] = tested on: Pseudomonas aeruginosa; test: Antimicrobial activity against multidrug resistant Pseudomonas aeruginosa by broth microdilution method
Procedure, shortened: (§2)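 Isolates of the stated resistance phenotype were tested by CLSI broth microdilution in unsupplemented cation-adjusted Mueller-Hinton broth. Ceftaroline was compared with ceftriaxone, levofloxacin and imipenem. Activity was expressed as MICs (MIC90 in μg/ml).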

[9] = tested on: Stenotrophomonas maltophilia; test: Antimicrobial activity against Stenotrophomonas maltophilia by broth microdilution method; procedure, shortened: as §1
[10] = tested on: Moraxella catarrhalis; test: Antimicrobial activity against Moraxella catarrhalis by broth microdilution method; procedure, shortened: as §1
[11] = tested on: Haemophilus influenzae; test: Antimicrobial activity against beta-lactamase-negative Haemophilus influenzae by broth microdilution method
Procedure, shortened: (§3)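 CLSI broth microdilution in Haemophilus test medium (cation-adjusted Mueller-Hinton base) against clinical H. influenzae isolates of the stated phenotype. Ceftaroline was compared with ceftriaxone, levofloxacin and imipenem. Activity was expressed as MICs (MIC90 in μg/ml).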

[12] = tested on: Haemophilus influenzae; test: Antimicrobial activity against beta-lactamase-positive Haemophilus influenzae by broth microdilution method
Procedure, shortened: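 H. influenzae isolates were tested by CLSI broth microdilution using Haemophilus test medium. The MIC was read and MIC90 (μg/ml) reported for the group. Ceftriaxone, levofloxacin and imipenem served as comparators.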

[13] = tested on: Haemophilus influenzae; test: Antimicrobial activity against beta-lactamase-negative ampicillin resistant Haemophilus influenzae by broth microdilution method; procedure, shortened: as §3
[14] = tested on: Staphylococcus aureus; test: Antimicrobial activity against methicillin-resistant Staphylococcus aureus by broth microdilution method; procedure, shortened: as §2
[15] = tested on: Staphylococcus aureus; test: Antimicrobial activity against methicillin-susceptible Staphylococcus aureus by broth microdilution method; procedure, shortened: as §1
[16] = tested on: Staphylococcus aureus; test: Antimicrobial activity against vancomycin-intermediate Staphylococcus aureus by broth microdilution method; procedure, shortened: as §1
[17] = tested on: Staphylococcus aureus; test: Antimicrobial activity against vancomycin-resistant Staphylococcus aureus by broth microdilution method; procedure, shortened: as §2
[18] = tested on: Staphylococcus; test: Antimicrobial activity against methicillin-resistant coagulase-negative Staphylococcus by broth microdilution method; procedure, shortened: as §2
[19] = tested on: Staphylococcus; test: Antimicrobial activity against methicillin-susceptible coagulase-negative Staphylococcus by broth microdilution method; procedure, shortened: as §1
[20] = tested on: Enterococcus faecalis; test: Antimicrobial activity against Enterococcus faecalis by broth microdilution method; procedure, shortened: as §1
[21] = tested on: Enterococcus faecalis; test: Antimicrobial activity against vancomycin-susceptible Enterococcus faecalis by broth microdilution method; procedure, shortened: as §1
[22] = tested on: Enterococcus faecium; test: Antimicrobial activity against Enterococcus faecium by broth microdilution method; procedure, shortened: as §1
[23] = tested on: Enterococcus faecium; test: Antimicrobial activity against vancomycin-susceptible Enterococcus faecium by broth microdilution method; procedure, shortened: as §1
[24] = tested on: Corynebacterium jeikeium; test: Antimicrobial activity against Corynebacterium jeikeium by broth microdilution method; procedure, shortened: as §1
[25] = tested on: Listeria monocytogenes; test: Antimicrobial activity against Listeria monocytogenes by broth microdilution method; procedure, shortened: as §1
[26] = tested on: Streptococcus agalactiae; test: Antimicrobial activity against Streptococcus agalactiae by broth microdilution method
Procedure, shortened: (§4)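 Streptococcal isolates were tested by CLSI broth microdilution in cation-adjusted Mueller-Hinton broth supplemented with 3% lysed horse blood. The read-out was the MIC, with MIC90 (μg/ml) reported per group. Ceftriaxone, levofloxacin and imipenem served as comparators.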

[27] = tested on: Streptococcus pneumoniae; test: Antimicrobial activity against levofloxacin-resistant Streptococcus pneumoniae by broth microdilution method
Procedure, shortened: (§5)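 CLSI broth microdilution in cation-adjusted Mueller-Hinton broth with 3% lysed horse blood, against streptococcal clinical isolates of the stated phenotype. Ceftaroline was compared with ceftriaxone, levofloxacin and imipenem. Activity was expressed as MICs (MIC90 in μg/ml).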

[28] = tested on: Streptococcus pneumoniae; test: Antimicrobial activity against penicillin-resistant Streptococcus pneumoniae by broth microdilution method; procedure, shortened: as §5
[29] = tested on: Streptococcus pneumoniae; test: Antimicrobial activity against penicillin-intermediate Streptococcus pneumoniae by broth microdilution method; procedure, shortened: as §5
[30] = tested on: Streptococcus pneumoniae; test: Antimicrobial activity against penicillin-susceptible Streptococcus pneumoniae by broth microdilution method; procedure, shortened: as §4
[31] = tested on: Streptococcus pyogenes; test: Antimicrobial activity against macrolide-resistant Streptococcus pyogenes by broth microdilution method; procedure, shortened: as §5
[32] = tested on: Streptococcus pyogenes; test: Antimicrobial activity against macrolide-susceptible Streptococcus pyogenes by broth microdilution method; procedure, shortened: as §5
[33] = tested on: Streptococcus viridans; test: Antimicrobial activity against Streptococcus viridans group clinical isolate by broth microdilution method; procedure, shortened: as §4
[34] = tested on: Klebsiella aerogenes; test: Antimicrobial activity against ESBL-negative Enterobacter aerogenes by broth microdilution method; procedure, shortened: as §1
[35] = tested on: Enterobacter cloacae; test: Antimicrobial activity against ESBL-negative Enterobacter cloacae by broth microdilution method; procedure, shortened: as §1
[36] = tested on: Escherichia coli; test: Antimicrobial activity against ESBL-negative Escherichia coli by broth microdilution method; procedure, shortened: as §1
[37] = tested on: Escherichia coli; test: Antimicrobial activity against ESBL-positive Escherichia coli by broth microdilution method; procedure, shortened: as §1
[38] = tested on: Klebsiella pneumoniae; test: Antimicrobial activity against ESBL-negative Klebsiella pneumoniae by broth microdilution method; procedure, shortened: as §1
[39] = tested on: Klebsiella pneumoniae; test: Antimicrobial activity against ESBL-positive Klebsiella pneumoniae by broth microdilution method; procedure, shortened: as §1
[40] = tested on: Morganella morganii; test: Antimicrobial activity against Morganella morganii by broth microdilution method; procedure, shortened: as §1
[41] = tested on: Proteus mirabilis; test: Antimicrobial activity against Proteus mirabilis by broth microdilution method; procedure, shortened: as §1
[42] = tested on: Providencia rettgeri; test: Antimicrobial activity against Proteus rettgeri by broth microdilution method; procedure, shortened: as §1

CO/N=C(\C(=O)N[C@@H]1C(=O)N2C(C(=O)O)=C(CSc3nc(=O)c(O)nn3C)CS[C@H]12)c1csc(N)n1 [CEFTRIAXONE]
32 µg/mL: MIC50 [14] | MIC50 [39] | MIC90 [40]
0.015 µg/mL: MIC [11] | MIC50 [11] | MIC90 [11] | MIC [12] | MIC50 [12] | MIC90 [12] | MIC [31] | MIC50 [31] | MIC [32] | MIC50 [32] | MIC [41] | MIC50 [41] | MIC90 [41]
0.03 µg/mL: MIC [4] | MIC50 [4] | MIC50 [30] | MIC90 [31] | MIC90 [32]
8 µg/mL: MIC90 [19] | MIC90 [28]
0.25 µg/mL: MIC90 [1] | MIC50 [3] | MIC50 [27] | MIC50 [29] | MIC50 [35] | MIC90 [36] | MIC90 [42]
0.12 µg/mL: MIC50 [13] | MIC90 [13] | MIC90 [26] | MIC50 [33] | MIC50 [34] | MIC90 [38]
4 µg/mL: MIC50 [15] | MIC90 [15]
> 32 µg/mL: MIC90 [2] | MIC90 [5] | MIC50 [6] | MIC90 [6] | MIC50 [7] | MIC90 [7] | MIC50 [9] | MIC90 [9] | MIC50 [16] | MIC90 [16] | MIC [17] | MIC90 [18] | MIC50 [20] | MIC90 [20] | MIC [21] | MIC50 [21] | MIC90 [21] | MIC [22] | MIC50 [22] | MIC90 [22] | MIC50 [23] | MIC90 [23] | MIC50 [24] | MIC90 [24] | MIC50 [25] | MIC90 [25] | MIC90 [34] | MIC50 [37] | MIC90 [37] | MIC90 [39]
2 µg/mL: MIC90 [3] | MIC50 [19] | MIC90 [27] | MIC50 [28]
1 µg/mL: MIC50 [2] | MIC90 [10] | MIC90 [33]
0.06 µg/mL: MIC50 [1] | MIC90 [4] | MIC50 [5] | MIC [26] | MIC50 [26] | MIC90 [30] | MIC50 [36] | MIC50 [38] | MIC50 [42]
16 µg/mL: MIC [8] | MIC50 [18]
0.5 µg/mL: MIC50 [10] | MIC90 [29] | MIC90 [35] | MIC50 [40]

C[C@@H](O)[C@H]1C(=O)N2C(C(=O)O)=C(SCCNC=N)C[C@H]12 [IMIPENEM ANHYDROUS]
0.12 µg/mL: MIC [4] | MIC50 [4] | MIC90 [33] | MIC50 [37] | MIC50 [39]
0.03 µg/mL: MIC90 [15] | MIC90 [19] | MIC50 [27] | MIC50 [29]
0.06 µg/mL: MIC50 [10] | MIC90 [10] | MIC50 [25] | MIC90 [25] | MIC90 [29]
0.5 µg/mL: MIC50 [3] | MIC50 [11] | MIC90 [11] | MIC90 [12] | MIC50 [13] | MIC50 [28] | MIC90 [35] | MIC90 [38]
32 µg/mL: MIC90 [6] | MIC90 [14] | MIC90 [18]
8 µg/mL: MIC50 [6] | MIC50 [8]
16 µg/mL: MIC90 [7] | MIC90 [8]
2 µg/mL: MIC50 [1] | MIC50 [2] | MIC90 [20] | MIC90 [21] | MIC50 [41] | MIC50 [42]
0.25 µg/mL: MIC90 [4] | MIC50 [5] | MIC90 [5] | MIC50 [12] | MIC50 [14] | MIC50 [16] | MIC50 [18] | MIC90 [27] | MIC50 [35] | MIC90 [37] | MIC50 [38] | MIC90 [39]
4 µg/mL: MIC90 [1] | MIC90 [2] | MIC50 [23] | MIC50 [40] | MIC90 [40] | MIC90 [41] | MIC90 [42]
1 µg/mL: MIC90 [3] | MIC [7] | MIC50 [7] | MIC90 [13] | MIC [17] | MIC50 [20] | MIC50 [21] | MIC90 [28] | MIC50 [34] | MIC90 [34]
0.015 µg/mL: MIC [15] | MIC50 [15] | MIC [19] | MIC50 [19] | MIC [26] | MIC50 [26] | MIC90 [26] | MIC [30] | MIC50 [30] | MIC90 [30] | MIC [31] | MIC50 [31] | MIC90 [31] | MIC [32] | MIC50 [32] | MIC90 [32] | MIC [33] | MIC50 [33]
> 32 µg/mL: MIC50 [9] | MIC90 [9] | MIC90 [16] | MIC50 [22] | MIC90 [22] | MIC90 [23] | MIC50 [24] | MIC90 [24]

Source: ChEMBL document CHEMBL1629657, “In vitro antimicrobial activity of a new cephalosporin, ceftaroline, and determination of quality control ranges for MIC testing” (2009)
